Experiment [1] has as its target Urease (Canavalia ensiformis) (UniProt P07374). Put plainly: Inhibition of jack bean urease using urea as substrate assessed as reduction in ammonia production at 1 mM after 30 mins by indophenol method.
A further experiment has as its system NCI-H157. Briefly: Growth inhibition of human NCI-H157 cells at 100 uM after 48 hrs by SRB assay. It is filed as functional. The following applies: NCI-H157, 48 h, read-out: GI. A digest of the protocol:
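H-157 cells seeded at 10⁴ cells per well and grown at 37 °C under 5% CO₂ to a monolayer within 24 h. Compound added, with a vincristine standard and a cells-plus-media blank, for 48 h. Cells fixed in 50% ice-cold TCA (4 °C, 1 h), washed 5× with PBS, stained with 0.4% w/v SRB in 1% acetic acid (30 min, RT), rinsed, and dye solubilized in 10 mM Tris base. A490 read minus A630 background; triplicate.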
Background: In SRB staining, fixed cells bind dye roughly in proportion to their protein.

A further experiment concerns the target Urease (Canavalia ensiformis, UniProt P07374). Put plainly: Inhibition of jack bean urease using urea as substrate assessed as reduction in ammonia production after 30 mins by indophenol method. The gist of the method: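 Compounds were first screened, and those giving at least 50% inhibition went on to dose-response testing. For each, 7–9 serial dilutions were made in assay buffer, and curves were run under the same conditions as the initial screen.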

This note sets out measurements from ChEMBL document CHEMBL3826920, “Solution-phase microwave assisted parallel synthesis, biological evaluation and in silico docking studies of N,N'-disubstituted thioureas derived from 3-chlorobenzoic acid” (Bioorg Med Chem, 2016).

Chain of Urease (P07374 whole entry): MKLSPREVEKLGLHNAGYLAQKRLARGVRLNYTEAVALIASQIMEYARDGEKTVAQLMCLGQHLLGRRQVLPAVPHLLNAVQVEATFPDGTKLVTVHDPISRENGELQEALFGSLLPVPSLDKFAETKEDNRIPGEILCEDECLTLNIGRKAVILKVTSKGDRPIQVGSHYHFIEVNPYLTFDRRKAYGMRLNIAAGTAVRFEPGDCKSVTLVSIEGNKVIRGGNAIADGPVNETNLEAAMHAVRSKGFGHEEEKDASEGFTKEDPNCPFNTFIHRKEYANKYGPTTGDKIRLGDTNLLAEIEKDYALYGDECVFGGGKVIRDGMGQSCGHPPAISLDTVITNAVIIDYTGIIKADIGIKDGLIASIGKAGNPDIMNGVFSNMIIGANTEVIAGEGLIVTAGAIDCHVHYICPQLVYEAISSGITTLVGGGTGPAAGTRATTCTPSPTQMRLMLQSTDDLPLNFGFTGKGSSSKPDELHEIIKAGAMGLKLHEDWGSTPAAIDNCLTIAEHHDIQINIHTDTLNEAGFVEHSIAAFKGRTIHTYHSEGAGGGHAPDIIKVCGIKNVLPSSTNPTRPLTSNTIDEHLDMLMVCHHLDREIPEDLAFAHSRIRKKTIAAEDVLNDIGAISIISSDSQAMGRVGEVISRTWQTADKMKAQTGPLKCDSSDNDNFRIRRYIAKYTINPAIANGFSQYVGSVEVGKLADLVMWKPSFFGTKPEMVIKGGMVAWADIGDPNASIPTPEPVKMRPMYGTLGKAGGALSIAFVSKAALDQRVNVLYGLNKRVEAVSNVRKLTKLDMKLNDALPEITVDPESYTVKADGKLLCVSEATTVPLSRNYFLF
Chain of Urease (Canavalia ensiformis) (P07374 whole entry, looked up): as the sequence (P07374 whole entry) above

For `O=C(NC(=S)Nc1cccc(Cl)c1)c1cccc(Cl)c1`, the inhibition in experiment [1] was 29.1%. Further, in the experiment on NCI-H157, the inhibition of growth at 100 µM was 52.9%.

Turning to `CC[C@]1(O)C[C@H]2CN(CCc3c([nH]c4ccccc34)[C@@](C(=O)OC)(c3cc4c(cc3OC)N(C=O)[C@H]3[C@@](O)(C(=O)OC)[C@H](OC(C)=O)[C@]5(CC)C=CCN6CC[C@]43[C@@H]65)C2)C1` [VINCRISTINE], the inhibition of growth at 100 µM in the experiment on NCI-H157 amounted to 74.6%.

With `O=C(NC(=S)Nc1c(Cl)cccc1Cl)c1cccc(Cl)c1`, on Urease, the IC50 was found to be 5.38 µM. Further, the inhibition of growth at 100 µM in the experiment on NCI-H157 turned out to be 42.2%.

`O=C(NC(=S)Nc1ccc([N+](=O)[O-])cc1)c1cccc(Cl)c1`: in experiment [1], the inhibition is 28.1%. Besides, the inhibition of growth at 100 µM with NCI-H157 is 32.7%.

With `O=C(NC(=S)Nc1cccc2ccccc12)c1cccc(Cl)c1`, in experiment [1], the inhibition was determined as 37.1%. Besides, the inhibition of growth at 100 µM with NCI-H157 was found to be 42.2%.

For `O=C(NC(=S)Nc1ccccc1[N+](=O)[O-])c1cccc(Cl)c1`, the IC50 at Urease was 8.59 µM. Further, in the experiment on NCI-H157, the inhibition of growth at 100 µM was found to be 36.4%.

As for `O=C(NC(=S)Nc1cc(Cl)c(Cl)cc1Cl)c1cccc(Cl)c1`, the IC50 at Urease amounted to 7.41 µM. The inhibition of growth at 100 µM in the experiment with NCI-H157 came to 43.3%.

For the compound `COc1ccccc1NC(=S)NC(=O)c1cccc(Cl)c1`, the IC50 at Urease stood at 3.79 µM. Further, in the experiment on NCI-H157, the inhibition of growth at 100 µM worked out at 42.8%.

Regarding `O=C(NC(=S)NC1CCCCC1)c1cccc(Cl)c1`, the IC50 on Urease stood at 14.3 µM. Also, the inhibition of growth at 100 µM in the experiment on NCI-H157 came to 48.5%.

Regarding `O=C(NC(=S)Nc1cccc(C(F)(F)F)c1)c1cccc(Cl)c1`, at Urease, the IC50 is 2.86 µM. The inhibition of growth at 100 µM in the experiment with NCI-H157 was found to be 48.9%.

For the compound `O=C(NC(=S)Nc1ccc(Cl)cc1)c1cccc(Cl)c1`, at Urease, the IC50 is 11.7 µM. In addition, the inhibition of growth at 100 µM with NCI-H157 came out at 52.6%.

Consider `O=C(NC(=S)Nc1c(Cl)cc(Cl)cc1Cl)c1cccc(Cl)c1`, for which the half-maximal inhibitory concentration (IC50) at Urease came out at 3.64 µM. Besides, the inhibition of growth at 100 µM in the experiment on NCI-H157 was 60.9%.

As to `Cc1ccc(NC(=S)NC(=O)c2cccc(Cl)c2)cc1`, the IC50 on Urease is 12.4 µM. Besides, the inhibition of growth at 100 µM in the experiment on NCI-H157 stood at 39.4%.

Consider `O=C(NC(=S)Nc1nc2ccccc2s1)c1cccc(Cl)c1`, for which the inhibition in experiment [1] was 27.9%. Further, the inhibition of growth at 100 µM with NCI-H157 came out at 48.8%.

As to `O=C(NC(=S)Nc1cc(Cl)ccc1Cl)c1cccc(Cl)c1`, the IC50 at Urease was found to be 9.72 µM. Also, the inhibition of growth at 100 µM in the experiment on NCI-H157 was 46.6%.

As for `O=C(NC(=S)Nc1cccc(Br)c1)c1cccc(Cl)c1`, the IC50 at Urease is 20.1 µM. For the same compound, the inhibition of growth at 100 µM in the experiment on NCI-H157 amounted to 32.4%.

Take `O=C(NC(=S)N(C1CCCCC1)C1CCCCC1)c1cccc(Cl)c1`: in experiment [1], the inhibition came out at 29.9%. In addition, the inhibition of growth at 100 µM with NCI-H157 came out at 47.8%.

For `O=C(NC(=S)NCc1ccccc1Cl)c1cccc(Cl)c1`, in experiment [1], the inhibition was determined as 27.4%. The inhibition of growth at 100 µM with NCI-H157 worked out at 27.6%.

Regarding `O=C(NC(=S)NCc1ccccc1)c1cccc(Cl)c1`, the IC50 at Urease came out at 16.4 µM. The inhibition of growth at 100 µM in the experiment on NCI-H157 came to 40.5%.

Turning to `O=C(NC(=S)Nc1cc(Cl)cc(Cl)c1)c1cccc(Cl)c1`, the IC50 on Urease was 6.53 µM. In the experiment with NCI-H157, the inhibition of growth at 100 µM came to 48.5%.

Turning to `O=C(NC(=S)Nc1cccc(Cl)c1Cl)c1cccc(Cl)c1`, the IC50 on Urease is 1.92 µM. Further, the inhibition of growth at 100 µM in the experiment on NCI-H157 was found to be 50.7%.

With `O=C(NC(=S)Nc1ncccn1)c1cccc(Cl)c1`, on Urease, the IC50 is 2.11 µM. Besides, in the experiment with NCI-H157, the inhibition of growth at 100 µM came out at 57.2%.

As for `Cc1cc(C)c(NC(=S)NC(=O)c2cccc(Cl)c2)c(C)c1`, the IC50 at Urease was 1.23 µM. The inhibition of growth at 100 µM with NCI-H157 worked out at 43.7%.

With `O=C(NC(=S)Nc1ccc(C(F)(F)F)cc1)c1cccc(Cl)c1`, the IC50 on Urease was determined as 7.04 µM. Besides, the inhibition of growth at 100 µM with NCI-H157 is 44.6%.

In the case of `O=C(NC(=S)Nc1c(Cl)c(Cl)cc(Cl)c1Cl)c1cccc(Cl)c1`, the inhibition in experiment [1] came out at 32.7%. The inhibition of growth at 100 µM in the experiment with NCI-H157 came out at 45.5%.

As to `CCc1cccc(CC)c1NC(=S)NC(=O)c1cccc(Cl)c1`, the IC50 on Urease was determined as 12.6 µM. Besides, the inhibition of growth at 100 µM with NCI-H157 was 41.2%.

For the compound `COc1cccc(NC(=S)NC(=O)c2cccc(Cl)c2)c1`, in experiment [1], the inhibition came out at 21.7%. The inhibition of growth at 100 µM in the experiment on NCI-H157 came to 42.2%.

On to `Cc1cccc(NC(=S)NC(=O)c2cccc(Cl)c2)c1C`, for which, at Urease, the IC50 was 4.45 µM. The inhibition of growth at 100 µM in the experiment on NCI-H157 was 41.7%.

With `O=C(NC(=S)Nc1ccc(Cl)c(Cl)c1)c1cccc(Cl)c1`, the inhibition in experiment [1] was determined as 36.7%. Also, in the experiment on NCI-H157, the inhibition of growth at 100 µM is 39.4%.

Turning to `O=C(NC(=S)Nc1ccccc1Cl)c1cccc(Cl)c1`, the inhibition in experiment [1] was 25.7%. The inhibition of growth at 100 µM with NCI-H157 turned out to be 45.4%.

As for `CCCCc1ccc(NC(=S)NC(=O)c2cccc(Cl)c2)cc1`, the inhibition in experiment [1] is 36.9%. In addition, the inhibition of growth at 100 µM in the experiment with NCI-H157 came to 47.7%.

In the case of `O=C(NC(=S)Nc1ccc([N+](=O)[O-])cc1[N+](=O)[O-])c1cccc(Cl)c1`, the inhibition in experiment [1] is 23.1%. The inhibition of growth at 100 µM with NCI-H157 came out at 36.1%.

In the case of `CN(C(=S)NC(=O)c1cccc(Cl)c1)c1ccccc1`, on Urease, the IC50 is 17.5 µM. Also, the inhibition of growth at 100 µM in the experiment with NCI-H157 amounted to 45.1%.

Regarding `O=C(NC(=S)Nc1ccc(Cl)cc1Cl)c1cccc(Cl)c1`, the IC50 at Urease came out at 1.34 µM. Moreover, in the experiment with NCI-H157, the inhibition of growth at 100 µM is 38.9%.

With `O=C(NC(=S)Nc1ccc(F)cc1)c1cccc(Cl)c1`, the IC50 on Urease was determined as 2.91 µM.

Regarding `O=C(NC(=S)Nc1ccc(Br)cc1Br)c1cccc(Cl)c1`, the IC50 on Urease is 6.32 µM. Besides, in the experiment with NCI-H157, the inhibition of growth at 100 µM was 38.2%.

As for `O=C(NC(=S)Nc1ccccc1)c1cccc(Cl)c1`, the IC50 at Urease worked out at 3.24 µM. Further, the inhibition of growth at 100 µM in the experiment on NCI-H157 was 45.2%.

Take `O=C(NC(=S)Nc1ccccc1C(F)(F)F)c1cccc(Cl)c1`: on Urease, the IC50 came out at 5.58 µM. The inhibition of growth at 100 µM in the experiment with NCI-H157 came to 36.9%.

A word on the inhibition: it is the relative decrease from the control value, in per cent. Usually IC50 stands for the concentration that gives 50% inhibition.
